SDO1 yeast rescue = restores growth of sdo1-depleted yeast. S. cerevisiae sdo1-depleted JHY4D growth rescue, OD600 30 h; active compounds read high; pdr5 snq2 efflux-pump mutant strain. z-score at 10 µM. 140,000 tested, 0.21% active. AID 817;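 active = z-score above 3 at both the 24 hr and the 30 hr optical density reads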
RAM network inh = yeast RAM network inhibition. inhibition, % at 50 µM. 190,000 tested, 1.8% active. S. cerevisiae dse1pr::URA3 reporter, 5-FOA growth OD615, 2 d; analog-sensitive cbk1-as2 kinase mutant strain. AID 868;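 active = inhibition above a set limit, 3 SD over mean compound inhibition, cut at about 8.4% in these data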;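 also: inhibition rescues growth on 5-FOA so higher OD means more RAM inhibition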
Yeast growth inh = reduces growth of yeast BB579 in restrictive medium | inhibition, % at 10 µM | 140,000 tested, 0.51% active | AID 804 | S. cerevisiae BB579 growth, OD615, 48 h;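 active = inhibition above a set limit, 3 SD over the mean compound inhibition, cut at about 44% in these data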
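Test system: S. cerevisiae DeaD strain BB579 yeast; Medium: restrictive CSMM-D medium; Compound: one dose, 10 µM compound with 0.25% DMSO; Incubation: 4 h cell preincubation, 48 h compound exposure, 30 °C humidified; Signal: OD at 615 nm; Benchmarks: amphotericin B at 10 µg/mL as positive control.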
Yeast lifespan up = yeast lifespan extension. S. cerevisiae growth with nicotinamide, OD615; deaD strain in restrictive glucose medium. inhibition of the nicotinamide effect, % at 10 µM. 130,000 tested, 0.68% active;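 active = inhibition above a set limit, placed 3 SD over the median of all compounds, cut at about 26% in these data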
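Material: Modified budding yeast, DeaD strain | Medium: Restrictive glucose medium | Probe or stimulus: 1.5 mM nicotinamide | Dosing: Single dose 10 µM compound, 0.25% DMSO | Times: 48 h at 30 °C | Technique: OD615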
RAM 5-FOA = restores 5-FOA growth of efflux-deficient yeast; shares compounds with RAM network inh; S. cerevisiae efflux-deficient reporter strain, 5-FOA growth OD615, 2 days; 1,200 tested, under 10 active; AID 1305; max inhibition, %; call rule not given here
Each line names hits and unclear results; the compound was inactive in the other large screens (follow-up assays come after a bar, where shown). Most compounds without a hit are left out; they make up all but 2.7% or so of the library.

N[C@@H](Cc1ccc(O)c(I)c1)C(=O)O	none
Fc1ccc(C2CC(c3cccs3)=NN2c2ccccc2)cc1 (stereo not drawn)	RAM network inh 12.0 (no result: SDO1 yeast rescue, Yeast growth inh, Yeast lifespan up) | RAM 5-FOA inactive
Cc1noc(C)c1CSc1nnc(-c2ccccc2)n1Cc1ccco1	none
CCCCC(=O)Nc1cccc(-c2csc(-c3ccccc3)n2)c1	RAM network inh 18.5 | RAM 5-FOA inactive
Cc1cc(/C=C(\C#N)C(=O)OCC(=O)NC(=O)NC(C)(C)C)c(C)n1CCC(C)C	none
COc1ccc(S(=O)(=O)/N=C2/C=CC(=O)C(C)=C2C)cc1	none
FC(F)(F)c1cccc(NC(=S)N(CCCN2CCCC2)Cc2cccn2Cc2ccc(Cl)cc2)c1	none (no result: SDO1 yeast rescue, Yeast growth inh, Yeast lifespan up)
O=C(NCc1ccncc1)C(=O)NCC1OCCCN1S(=O)(=O)c1ccccc1 (stereo not drawn)	none
CC(OC(=O)c1ccccc1NS(=O)(=O)c1cccc(C(F)(F)F)c1)C(=O)N(C)Cc1ccccc1 (stereo not drawn)	RAM network inh 12.6 | RAM 5-FOA inactive
COc1cccc(-n2nnc3c(=O)n(CC(=O)Nc4cc(C)on4)cnc32)c1	none (no result: SDO1 yeast rescue, Yeast growth inh, Yeast lifespan up)
CSc1ccc(Cl)c(C(=O)OCC(=O)Nc2ccccc2OC(F)F)c1	RAM network inh 15.9 | RAM 5-FOA inactive
CCOC(=O)c1nnn(-c2nonc2N)c1CNc1ccccc1	none
Nc1ncnc(Sc2ccccc2)c1[N+](=O)[O-]	RAM network inh 72.5 | RAM 5-FOA inactive
Cc1cc(C)nc(Nc2ccc(C)c([N+](=O)[O-])c2)n1	none (no result: SDO1 yeast rescue, Yeast growth inh, Yeast lifespan up)
COc1ccccc1NC(=O)C(Sc1ccccc1)c1ccccc1 (stereo not drawn)	RAM network inh 11.5 | RAM 5-FOA inactive
COc1ccc(NC(=O)N2CCCC(c3nc(-c4ccc(C(C)C)cc4)no3)C2)cc1 (stereo not drawn)	RAM network inh 11.7 | RAM 5-FOA inactive
CC(=O)c1cc(C(=O)c2ccccc2)sc1Nc1ccccc1	RAM network inh 11.6 | RAM 5-FOA inactive
O=C(Nc1ccccc1Cl)c1cccc(COc2cc(Cl)ccc2Cl)c1	RAM network inh 11.9 | RAM 5-FOA inactive
COc1cccc(CSc2nc3sc(C)c(C)c3c(=O)n2Cc2ccco2)c1	RAM network inh 15.6 | RAM 5-FOA inactive
O=C(COC(=O)CC(c1ccccc1)c1ccccc1)NCc1ccc(Cl)cc1	RAM network inh 13.3 | RAM 5-FOA inactive
Cc1cccc(CSc2nc3sc(C)c(C)c3c(=O)n2Cc2ccco2)c1	RAM network inh 22.3 | RAM 5-FOA inactive
CCN(CC)c1nc(SCCOC(=O)Nc2ccccc2)nc(N(CC)CC)n1	RAM network inh 18.0 (no result: Yeast lifespan up) | RAM 5-FOA inactive
CCc1nc2n[nH]c(N)c2c2c1CSC(C)(C)C2	none
CC12CC(NC(=O)N1c1cccc(C(=O)N3CCN(c4ccccn4)CC3)c1)c1ccccc1O2 (stereo not drawn)	none
COC(=O)c1cc2c(ccn2-c2ccc(F)cc2)n1Cc1cccc(OC)c1	RAM network inh 12.6 | RAM 5-FOA inactive
CCCCCOc1ccc(NC(=O)c2cc(SC)ccc2Cl)cc1	RAM network inh 13.1 | RAM 5-FOA inactive
CC1CCCCN1C(=O)Cn1cc(C=O)c2ccccc21 (stereo not drawn)	none
Cc1ccc(CSc2nc3sc(C)c(C)c3c(=O)n2Cc2ccco2)cc1	RAM network inh 17.1 | RAM 5-FOA inactive
CCOc1ccccc1C(=O)Nc1cc(OC)ccc1OC	none
CCCN1C(=O)/C(=c2\sc3nc(=O)c(Cc4ccc(C)cc4)nn3c2=O)c2ccccc21	RAM network inh 12.2 (no result: SDO1 yeast rescue, Yeast growth inh, Yeast lifespan up) | RAM 5-FOA inactive
CCOc1cc(S(=O)(=O)Nc2ccc(CC)cc2)ccc1Cl	RAM network inh 14.3 | RAM 5-FOA inactive
COc1ccc(COc2ccsc2C(=O)Nc2ccc(Cl)c(Cl)c2)cc1	RAM network inh 13.8 | RAM 5-FOA inactive
CC(=O)Nc1ccc(C(=O)OCc2ccc(Cl)cc2)cc1	none
Cc1ccc(NC(=O)CNC(=O)c2cccs2)cc1S(=O)(=O)Nc1ccc(Cl)cc1	RAM network inh 11.9 | RAM 5-FOA inactive
CN(Cc1ccccc1)C(=O)COC(=O)c1ccccc1NS(=O)(=O)c1cccc(N)c1	none
COc1ccc(C(C)(C)C)cc1NC(=O)COC(=O)c1cc(SC)ccc1Cl	RAM network inh 13.2 | RAM 5-FOA inactive
CCOC(=O)c1ccc(NC(=O)c2cc(OC)c(OC)c(OC)c2Br)cc1	none
O=C1CCC(/C=C/c2ccccc2)=NN1Cc1ccc(Cl)c(Cl)c1	RAM network inh 13.3 | RAM 5-FOA inactive
Cc1ccc(S(=O)(=O)N2CCN(C(=O)C3COc4ccccc4O3)CC2)cc1C (stereo not drawn)	RAM network inh 17.1 | RAM 5-FOA inactive
Cc1ccc(NC(=O)COC(=O)CCC(=O)c2ccc(C(C)(C)C)cc2)c([N+](=O)[O-])c1	RAM network inh 13.7 | RAM 5-FOA inactive
O=C(Nc1ccc(Cl)c([N+](=O)[O-])c1)C(Sc1ccccc1)c1ccccc1 (stereo not drawn)	RAM network inh 15.4 | RAM 5-FOA inactive
CCNC(=S)N(Cc1cccs1)Cc1cc2cc(OCC)ccc2[nH]c1=O	none
Cc1ccc(C(=O)c2cc3ccccc3o2)cc1C	RAM network inh 15.4 | RAM 5-FOA inactive
O=c1c2ccccc2n2c(-c3cccc(F)c3)nnc2n1Cc1ccccc1	none
COC(=O)/C=C1\SC(=NC(=O)c2cccc(Cl)c2)NC1=O	none
CCOC(=O)C1=C(c2ccccc2)NC(SCC(=O)NC2CCCCC2)=C(C#N)C1c1ccco1 (stereo not drawn)	none
O=C(/C=C/c1ccc2c(c1)OCCCO2)c1ccc2ccccc2c1O	RAM network inh 12.3 | RAM 5-FOA inactive
CN(C(=O)CSc1nc(-c2ccccc2)cs1)C1CCS(=O)(=O)C1 (stereo not drawn)	none
CCOC(=O)CN1N=C(/C=C/c2ccc(C(C)C)cc2)CCC1=O	none (no result: SDO1 yeast rescue, Yeast growth inh, Yeast lifespan up)
CCc1ccc(OCc2ccc(C(=O)NCc3ccccn3)o2)cc1	none
O=C(/C=C/c1ccccc1)c1ccc2c(c1)OCCCCO2	none
S=C(NCCC(c1ccccc1)c1ccccc1)Nc1ccccc1Cl	RAM network inh 15.2 | RAM 5-FOA inactive
COc1ccc2cc(CN(Cc3ccco3)C(c3nnnn3C3CCCCC3)C(C)C)c(=O)[nH]c2c1 (stereo not drawn)	none
Cc1ccc(N2N=C(c3ccc(F)cc3)CC2c2ccco2)cc1 (stereo not drawn)	RAM network inh 12.1 (no result: SDO1 yeast rescue, Yeast growth inh, Yeast lifespan up) | RAM 5-FOA inactive
COc1ccc(OC)c(NC=C2C(=O)OC3(CCCCC3)OC2=O)c1	none
C/C(=N/NC(=O)CNC(=O)C1COc2ccccc2O1)c1cccc(O)c1 (stereo not drawn)	none (no result: SDO1 yeast rescue, Yeast growth inh, Yeast lifespan up)
CN(C)CCCN(Cc1ccccc1)C(=S)Nc1ccc(F)c(Cl)c1	none (no result: SDO1 yeast rescue, Yeast growth inh, Yeast lifespan up)
O=C(CSc1nnc(C2CC2)n1Cc1ccccc1)N1CCN(S(=O)(=O)c2ccccc2)CC1	none
CCn1c2ccccc2c2cc(NC(=O)c3cc(OC)c(OC)c(OC)c3)ccc21	RAM network inh 11.7 | RAM 5-FOA inactive
